ChEMBL document CHEMBL2401717, “Synthesis and bioactive evaluation of novel hybrids of metronidazole and berberine as new type of antimicrobial agents and their transportation behavior by human serum albumin” (Bioorg Med Chem, 2013)
In brackets after ≈: the same amount, converted by molar mass.

Columns and labels:
Shigella dysenteriae = assay: Antibacterial activity against Shigella dysenteriae after 24 hrs by twofold broth dilution method; assay type: functional
How it was run: (§1)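 MIC by NCCLS-recommended twofold broth microdilution, run in triplicate. Strains: B. subtilis ATCC6633, E. coli DH52, M. luteus ATCC4698, P. vulgaris ATCC6896, S. dysenteriae, S. aureus ATCC25923, MRSA N315, C. albicans ATCC76615, C. mycoderma. References were chloromycin, norfloxacin and berberine for bacteria, and fluconazole for fungi.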

Bacillus subtilis = assay: Antibacterial activity against Bacillus subtilis after 24 hrs by twofold broth dilution method; assay type: functional; how it was run: as §1
[1] = Stability of the compound at pH 6.5 to 8.5 after 30 mins by UV spectrophotometry; assay type: physicochemical; settings: buffer, pH 6.5, 0.5 h
How it was run: (§2)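 Stability followed by UV spectrometry across pH 6.5–8.5 and temperatures 30–80 °C.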

[2] = Octanol-water partition coefficient, log P of the compound after 24 hrs by UV-Vis spectrophotometry; assay type: physicochemical
Staphylococcus aureus [3] = assay: Antibacterial activity against methicillin-resistant Staphylococcus aureus N315 after 24 hrs by twofold broth dilution method; assay type: functional; settings: N315, 24 h; how it was run: as §1
Candida = assay: Antifungal activity against Candida mycoderma after 24 hrs by twofold broth dilution method; assay type: functional; how it was run: as §1
Pseudomonas aeruginosa = assay: Antibacterial activity against Pseudomonas aeruginosa after 24 hrs by twofold broth dilution method; assay type: functional
How it was run: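 Twofold broth dilution in 96-well microplates following NCCLS guidance; MIC read as the endpoint; tests run in triplicate.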

Escherichia coli = assay: Antibacterial activity against Escherichia coli DH52 after 24 hrs by twofold broth dilution method; assay type: functional; settings: DH52, 24 h; how it was run: as §1
[4] = Solubility of the compound in phosphate buffer at pH 7.5 after 20 hrs by UV spectrophotometry; assay type: physicochemical
How it was run: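 Phosphate buffer pH 7.5 added to solid; suspension sonicated 10 min, then shaken at room temperature for 20 h and centrifuged. Supernatant concentration read by UV absorbance against a regression calibration curve (278 and 340 nm).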

Candida albicans = assay: Antifungal activity against Candida albicans after 24 hrs by twofold broth dilution method; assay type: functional; how it was run: as §1
Micrococcus luteus = assay: Antibacterial activity against Micrococcus luteus ATCC 4698 after 24 hrs by twofold broth dilution method; assay type: functional; settings: ATCC 4698, 24 h; how it was run: as §1
[5] = Stability of the compound at 30 to 80 degC after 30 mins by UV spectrophotometry; assay type: physicochemical; settings: 0.5 h; how it was run: as §2
Staphylococcus aureus [6] = assay: Antibacterial activity against Staphylococcus aureus ATCC 25923 after 24 hrs by twofold broth dilution method; assay type: functional; settings: ATCC 25923, 24 h; how it was run: as §1
Proteus vulgaris = assay: Antibacterial activity against Proteus vulgaris after 24 hrs by twofold broth dilution method; assay type: functional; how it was run: as §1

Row | Compound | MIC (Shigella dysenteriae) [µg/mL] | MIC (Bacillus subtilis) [µg/mL] | Stability [1] | logP at 24 h [2] | MIC (Staphylococcus aureus [3]) [µg/mL] | MIC (Candida) [µg/mL] | MIC (Pseudomonas aeruginosa) [µg/mL] | MIC (Escherichia coli) [µg/mL] | solubility at 20 h [4] [µg/mL] | MIC (Candida albicans) [µg/mL] | MIC (Micrococcus luteus) [µg/mL] | Stability [5] | MIC (Staphylococcus aureus [6]) [µg/mL] | MIC (Proteus vulgaris) [µg/mL]
1 | COc1ccc2cc3[n+](cc2c1OCCN(CCn1cncc1[N+](=O)[O-])Cc1ccc(Cl)cc1)CCc1cc2c(cc1-3)OCO2.[Cl-] | 32 | 128 | Stable | 0.53 | 32 | 64 | 16 | 32 | 68.1 | 32 | 64 | Stable | 16 | 32
2 | Cc1ncc([N+](=O)[O-])n1CCN(CCBr)Cc1ccc(F)cc1F | 32 (≈ 79.4 µM) | 256 (≈ 635 µM) |  |  | 16 (≈ 39.7 µM) | 128 (≈ 317 µM) | 64 (≈ 159 µM) | 32 (≈ 79.4 µM) |  | 128 (≈ 317 µM) | 128 (≈ 317 µM) |  | 64 (≈ 159 µM) | 128 (≈ 317 µM)
3 | O=[N+]([O-])c1cn(CCN(CCBr)Cc2ccc(F)cc2F)cn1 | 16 (≈ 41.1 µM) | 64 (≈ 164 µM) |  |  | 64 (≈ 164 µM) | 8 (≈ 20.6 µM) | 16 (≈ 41.1 µM) | 32 (≈ 82.2 µM) |  | 32 (≈ 82.2 µM) | 16 (≈ 41.1 µM) |  | 32 (≈ 82.2 µM) | 32 (≈ 82.2 µM)
4 | O=[N+]([O-])c1cn(CCN(CCBr)Cc2ccc(Cl)c(Cl)c2)cn1 | 16 (≈ 37.9 µM) | 32 (≈ 75.8 µM) |  |  | 64 (≈ 152 µM) | 64 (≈ 152 µM) | 32 (≈ 75.8 µM) | 32 (≈ 75.8 µM) |  | 32 (≈ 75.8 µM) | 64 (≈ 152 µM) |  | 32 (≈ 75.8 µM) | 64 (≈ 152 µM)
5 | O=[N+]([O-])c1cn(CCN(CCBr)Cc2ccccc2Cl)cn1 | 32 (≈ 82.5 µM) | 32 (≈ 82.5 µM) |  |  | 64 (≈ 165 µM) | 128 (≈ 330 µM) | 32 (≈ 82.5 µM) | 32 (≈ 82.5 µM) |  | 16 (≈ 41.3 µM) | 64 (≈ 165 µM) |  | 16 (≈ 41.3 µM) | 64 (≈ 165 µM)
6 | O=[N+]([O-])c1cn(CCN(CCBr)Cc2cccc(Cl)c2)cn1 | 256 (≈ 660 µM) | 64 (≈ 165 µM) |  |  | 128 (≈ 330 µM) | 128 (≈ 330 µM) | 64 (≈ 165 µM) | 128 (≈ 330 µM) |  | 128 (≈ 330 µM) | 64 (≈ 165 µM) |  | 64 (≈ 165 µM) | 512 (≈ 1320 µM)
7 | O=[N+]([O-])c1cn(CCN(CCBr)Cc2ccc(Cl)cc2)cn1 | 128 (≈ 330 µM) | 64 (≈ 165 µM) |  |  | 128 (≈ 330 µM) | 128 (≈ 330 µM) | 256 (≈ 660 µM) | 128 (≈ 330 µM) |  | 64 (≈ 165 µM) | 128 (≈ 330 µM) |  | 64 (≈ 165 µM) | 128 (≈ 330 µM)
8 | O=[N+]([O-])c1cncn1CCN(CCBr)Cc1ccc(F)cc1F | 8 (≈ 20.6 µM) | 64 (≈ 164 µM) |  |  | 32 (≈ 82.2 µM) | 4 (≈ 10.3 µM) | 8 (≈ 20.6 µM) | 32 (≈ 82.2 µM) |  | 16 (≈ 41.1 µM) | 16 (≈ 41.1 µM) |  | 32 (≈ 82.2 µM) | 16 (≈ 41.1 µM)
9 | COc1ccc2cc3[n+](cc2c1OC)CCc1cc2c(cc1-3)OCO2.[Cl-] [BERBERINE CHLORIDE] | 256 | > 512 |  |  | 128 | 128 | 256 | > 512 |  | > 512 | > 512 |  | 512 | 128
10 | NC1CCN(c2c(F)cc3c(=O)c(C(=O)O)cn(C4CC4)c3c2Cl)C1 (stereo not given) [CLINAFLOXACIN] |  |  |  |  |  |  | 16 (≈ 43.7 µM) |  |  |  |  |  |  | 
11 | OC(Cn1cncn1)(Cn1cncn1)c1ccc(F)cc1F [FLUCONAZOLE] |  |  |  |  |  | 4 (≈ 13.1 µM) |  |  |  | 1 (≈ 3.27 µM) |  |  |  | 
12 | CCn1cc(C(=O)O)c(=O)c2cc(F)c(N3CCNCC3)cc21 [NORFLOXACIN] | 4 (≈ 12.5 µM) | 1 (≈ 3.13 µM) |  |  | 8 (≈ 25.1 µM) |  | 16 (≈ 50.1 µM) | 16 (≈ 50.1 µM) |  |  | 2 (≈ 6.26 µM) |  | 0.5 (≈ 1.57 µM) | 8 (≈ 25.1 µM)
